# According to ChEMBL document CHEMBL1137651 (Antimicrob Agents Chemother, 2007):
# Activity calls are given as the source filed them. The rule behind the calls is not given here.
# Legend:
# [1] = AUC in Mycobacterium tuberculosis H37Rv ATCC 2517-infected hollow fiber system based in vitro pharmacokinetic-pharmacodynamic tuberculosis model at 2 mg/L for 7 hrs; format: ADME
# Homo sapiens [2] = experiment: fCmax in Mycobacterium tuberculosis H37Rv ATCC 2517-infected patient serum at 600 mg/day, po; format: ADME, organism-based
# [3] = test system: Mycobacterium tuberculosis; experiment: Antimycobacterial activity against drug-sensitive Mycobacterium tuberculosis H37Rv ATCC 2517-infected hollow fiber system based in vitro pharmacokinetic-pharmacodynamic tuberculosis model assessed as sigmoidicity constant for drug effect on microbial growth; format: functional
# [4] = test system: Mycobacterium tuberculosis; experiment: Antimycobacterial activity against drug-sensitive Mycobacterium tuberculosis H37Rv ATCC 2517-infected hollow fiber system based in vitro pharmacokinetic-pharmacodynamic tuberculosis model assessed as sigmoidicity constant for microbial killing; format: functional
# [5] = test system: Mycobacterium tuberculosis; experiment: Antimycobacterial activity against drug-sensitive Mycobacterium tuberculosis H37Rv ATCC 2517-infected hollow fiber system based in vitro pharmacokinetic-pharmacodynamic tuberculosis model assessed as concentration needed to achieve 50% effect on maximal growth rate; format: functional
# [6] = AUC (0 to 168 hrs) in Mycobacterium tuberculosis H37Rv ATCC 2517-infected hollow fiber system based in vitro pharmacokinetic-pharmacodynamic tuberculosis model administered at dose simulating 4200 mg once weekly schedule; format: ADME; set-up: time < 168 hr, dose 4200 mg
# Summary of the method: (§1)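 Samples were cleaned up by solid-phase extraction and quantified by LC-MS (C18 column, 25 mM ammonium acetate/acetonitrile 58:42).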
# Homo sapiens [7] = experiment: fAUC (0 to 168 hrs) in Mycobacterium tuberculosis H37Rv ATCC 2517-infected patient serum at 4200 mg, po administered once a week; format: ADME, organism-based; conditions: in vivo
# [8] = AUC (0 to 168 hrs) in Mycobacterium tuberculosis H37Rv ATCC 2517-infected hollow fiber system based in vitro pharmacokinetic-pharmacodynamic tuberculosis model; format: ADME; set-up: time < 168 hr; summary of the method: as §1
# [9] = test system: Mycobacterium tuberculosis; experiment: Antimycobacterial activity against drug-sensitive Mycobacterium tuberculosis H37Rv ATCC 2517-infected hollow fiber system based in vitro pharmacokinetic-pharmacodynamic tuberculosis model assessed as rate constant for maximal bacterial kill; format: functional
# [10] = AUC in Mycobacterium tuberculosis H37Rv ATCC 2517-infected hollow fiber system based in vitro pharmacokinetic-pharmacodynamic tuberculosis model at 14 mg/L for 0.5 hrs; format: ADME
# [11] = test system: Mycobacterium tuberculosis; experiment: Antimycobacterial activity against Mycobacterium tuberculosis H37Rv ATCC 2517 infected in hollow fiber system based in vitro pharmacokinetic-pharmacodynamic tuberculosis model assessed as microbial killing administered at simulated dose of 4200 mg, po once weekly; format: functional, organism-based
# Summary of the method: (§2)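 Hollow-fiber model at 37°C with 5% CO2. […] Schedules were daily for 7 days, twice weekly (day 0 and 3.5) or once weekly, plus an untreated control. Peripheral samples were taken daily for 7 days, saline-washed twice and plated on 7H10 agar; kill is relative to baseline.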
# [12] = AUC in Mycobacterium tuberculosis H37Rv ATCC 2517-infected hollow fiber system based in vitro pharmacokinetic-pharmacodynamic tuberculosis model at 7 mg/L for 2 hrs; format: ADME
# [13] = test system: Mycobacterium tuberculosis; experiment: Antimycobacterial activity against drug-sensitive Mycobacterium tuberculosis H37Rv ATCC 2517-infected hollow fiber system based in vitro pharmacokinetic-pharmacodynamic tuberculosis model assessed as concentration needed to achieve 50% maximal killing rate; format: functional
# [14] = test system: Mycobacterium tuberculosis; experiment: Post antibiotic effect against Mycobacterium tuberculosis H37Rv ATCC 2517 infected hollow fiber system based in vitro pharmacokinetic-pharmacodynamic tuberculosis model at 14 mg/L administered for 0.5 hrs; format: functional
# Summary of the method: (§3)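 Broth cultures grown 4 days were exposed at 10^6 CFU/ml to the stated concentration and duration. They were then washed twice by centrifugation (2,000 x g, 10 min) and resuspended in fresh broth, shaken at 37°C in 5% CO2, and sampled every other day for agar counts. PAE equals the time for exposed cultures to grow 1 log10 CFU/ml minus that for controls. The study was performed twice.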
# Homo sapiens [15] = experiment: fCmax in Mycobacterium tuberculosis H37Rv ATCC 2517-infected patient serum at 4200 mg, po administered once a week; format: ADME, organism-based; conditions: in vivo
# [16] = test system: Mycobacterium tuberculosis; experiment: Post antibiotic effect against Mycobacterium tuberculosis H37Rv ATCC 2517 infected hollow fiber system based in vitro pharmacokinetic-pharmacodynamic tuberculosis model at 7 mg/L administered for 2 hrs; format: functional
# [17] = test system: Mycobacterium tuberculosis; experiment: Post antibiotic effect against Mycobacterium tuberculosis H37Rv ATCC 2517 infected hollow fiber system based in vitro pharmacokinetic-pharmacodynamic tuberculosis model at 2 mg/L administered for 7 hrs; format: functional; summary of the method: as §3
# [18] = test system: Mycobacterium tuberculosis; experiment: Antimycobacterial activity against drug-sensitive Mycobacterium tuberculosis H37Rv ATCC 2517-infected hollow fiber system based in vitro pharmacokinetic-pharmacodynamic tuberculosis model assessed as rate constant for maximal bacterial growth; format: functional
# Homo sapiens [19] = experiment: fAUC (0 to 168 hrs) in Mycobacterium tuberculosis H37Rv ATCC 2517-infected patient serum at 2100 mg, po administered twice a week; format: ADME, organism-based; conditions: in vivo
# [20] = test system: Mycobacterium tuberculosis; experiment: Post antibiotic effect against Mycobacterium tuberculosis H37Rv ATCC 2517 infected hollow fiber system based in vitro pharmacokinetic-pharmacodynamic tuberculosis model at 7 mg/L administered for 1 hr; format: functional; summary of the method: as §3
# [21] = AUC in Mycobacterium tuberculosis H37Rv ATCC 2517-infected hollow fiber system based in vitro pharmacokinetic-pharmacodynamic tuberculosis model at 7 mg/L for 1 hr; format: ADME
# [22] = test system: Mycobacterium tuberculosis; experiment: Antimycobacterial activity against Mycobacterium tuberculosis H37Rv ATCC 2517 infected in hollow fiber system based in vitro pharmacokinetic-pharmacodynamic tuberculosis model assessed as microbial killing administered at simulated dose of 600 mg/day for 7 days; format: functional; summary of the method: as §2
# [23] = AUC (0 to 168 hrs) in Mycobacterium tuberculosis H37Rv ATCC 2517-infected patient serum at 600 mg/day, po; format: ADME, organism-based, Plasma; set-up: time < 168 hr, dose 600 mg/day, route oral; conditions: human
# [24] = Clearance in Mycobacterium tuberculosis H37Rv ATCC 2517-infected hollow fiber system based in vitro pharmacokinetic-pharmacodynamic tuberculosis model; format: ADME, organism-based
# [25] = test system: Mycobacterium tuberculosis; experiment: microbe, parasite or virus in culture
# Homo sapiens [26] = experiment: fCmax in Mycobacterium tuberculosis H37Rv ATCC 2517-infected patient serum at 2100 mg, po administered twice a week; format: ADME, organism-based; conditions: in vivo
# [27] = test system: Mycobacterium tuberculosis; experiment: Drug uptake in Mycobacterium tuberculosis H37Rv ATCC 2517-infected hollow fiber system based in vitro pharmacokinetic-pharmacodynamic tuberculosis model; format: ADME, organism-based
# Summary of the method: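 Log-phase culture was adjusted to 10^6 CFU/ml in 7H9 broth held at 37°C or 0°C, then given 0, 2, 7 or 14 mg/liter drug. Samples taken at 0, 5, 15, 30 and 60 min were spun through silicone oil, and drug in the pellet was measured by LC-MS. Values at 0°C (cell-wall binding) were subtracted from those at 37°C. Cell volume was estimated from protein by BCA. Run in triplicate.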
# Homo sapiens [28] = experiment: fAUC (0 to infinity) in Mycobacterium tuberculosis H37Rv ATCC 2517-infected patient serum at 600 mg/day, po; format: ADME, organism-based
# [29] = test system: Mycobacterium tuberculosis; experiment: Antimycobacterial activity against Mycobacterium tuberculosis H37Rv ATCC 2517 infected in hollow fiber system based in vitro pharmacokinetic-pharmacodynamic tuberculosis model assessed as microbial killing administered at simulated dose of 2100 mg, po twice weekly; format: functional, organism-based; summary of the method: as §2
structure (smiles),measurement,setting,value
CO[C@H]1/C=C/O[C@@]2(C)Oc3c(C)c(O)c4c(O)c(c(/C=N/N5CCN(C)CC5)c(O)c4c3C2=O)NC(=O)/C(C)=C\C=C\[C@H](C)[C@H](O)[C@@H](C)[C@@H](O)[C@@H](C)[C@H](OC(C)=O)[C@@H]1C [RIFAMPIN],"AUC at 7 h, 2 mg/L",[1],14000 ng·h/mL
same,fCmax,Homo sapiens [2],2 mg/L
same,Hg,[3],0.361
same,Hk,[4],1.388
same,C50g,[5],1932 mg/L
same,AUC(0-t) at 168 h,[6],14000 ng·h/mL
same,fAUC,Homo sapiens [7],112000 ng·h/mL
same,AUC(0-t) at 168 h,[8],122000 ng·h/mL
same,Kkmax,[9],15.829 ×10⁻³ log10CFU/ml/hr
same,"AUC at 0.5 h, 14 mg/L",[10],7000 ng·h/mL
same,Activity,[11],Active
same,"AUC at 2 h, 7 mg/L",[12],14000 ng·h/mL
same,C50k,[13],7.652 mg/L
same,PAE,[14],19.3 days
same,fCmax,Homo sapiens [15],14 mg/L
same,PAE,[16],12.9 days
same,PAE,[17],5.2 days
same,Kgmax,[18],9.756 ×10⁻³ log10CFU/ml/hr
same,fAUC,Homo sapiens [19],112000 ng·h/mL
same,PAE,[20],12 days
same,"AUC at 1 h, 7 mg/L",[21],7000 ng·h/mL
same,CFU,[22],1.95 mL⁻¹
same,AUC at 168 h,[23],112000 ng·h/mL
same,CL,[24],99 L/h
same,MIC90,[25],0.125 µg/mL
same,fCmax,Homo sapiens [26],7 mg/L
same,Drug uptake,[27],Dose-dependent effect
same,fAUC,Homo sapiens [28],16000 ng·h/mL
same,Activity,[29],Active
